Tested on: HEK-293T
Experiment: Multiplex assay against HEK293T
Type: toxicity, cell-based
Settings: human
Summary of the method: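 Cells were classed with CellPathfinder machine-learning gating, first as Hoechst high-intensity objects or normal cells, then (normal cells) as healthy, pyknosed or fragmented nuclei, and finally (pyknosed cells) as mitotic or apoptotic. Staining of live cells at seeding used Hoechst33342, BioTracker Green Microtubule Cytoskeleton Dye, MitoTracker Red and Annexin V Alexa Fluor 680, with imaging on a CQ1 microscope at 37°C and 5% CO2 after compound addition. Tubulin, mitochondrial-mass and membrane-permeability phenotypes are per cents of healthy-nucleus cells.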

[1] = 12 h, 1 µM, compound concentration 1 uM, replicate 1
[2] = 12 h, 1 µM, compound concentration 1 uM, replicate 2
[3] = 12 h, 10 µM, compound concentration 10 uM, replicate 1
[4] = 12 h, 10 µM, compound concentration 10 uM, replicate 2
[5] = 24 h, 1 µM, compound concentration 1 uM, replicate 1
[6] = 24 h, 1 µM, compound concentration 1 uM, replicate 2
[7] = 24 h, 10 µM, compound concentration 10 uM, replicate 1
[8] = 24 h, 10 µM, compound concentration 10 uM, replicate 2
[9] = 48 h, 1 µM, compound concentration 1 uM, replicate 1
[10] = 48 h, 1 µM, compound concentration 1 uM, replicate 2
[11] = 48 h, 10 µM, compound concentration 10 uM, replicate 1
[12] = 48 h, 10 µM, compound concentration 10 uM, replicate 2

Structure (SMILES): CSCC[C@H](NC=O)C(=O)N[C@@H](CC(C)C)C(=O)N[C@@H](Cc1ccccc1)C(=O)O
- Population Mitochondria Different-Phenotype (%) [1]: 47%
- Population Tubulin-Different-Phenotype (%) [1]: 23%
- Total Cell Count [1]: 466
- Population Apoptotic (%) [2]: 28%
- Population Mitochondria Different-Phenotype (%) [2]: 57%
- Population Mitotic Cells (%) [2]: 71%
- Population Tubulin-Different-Phenotype (%) [2]: 16%
- Total Cell Count [2]: 437
- Population Mitochondria Different-Phenotype (%) [3]: 52%
- Population Tubulin-Different-Phenotype (%) [3]: 37%
- Total Cell Count [3]: 366
- Population Apoptotic (%) [4]: 54%
- Population Mitochondria Different-Phenotype (%) [4]: 64%
- Population Mitotic Cells (%) [4]: 45%
- Population Tubulin-Different-Phenotype (%) [4]: 31%
- Total Cell Count [4]: 375
- Population Apoptotic (%) [5]: 21%
- Population Mitochondria Different-Phenotype (%) [5]: 21%
- Population Mitotic Cells (%) [5]: 78%
- Population Tubulin-Different-Phenotype (%) [5]: 14%
- Total Cell Count [5]: 679
- Population Mitochondria Different-Phenotype (%) [6]: 37%
- Population Tubulin-Different-Phenotype (%) [6]: 12%
- Total Cell Count [6]: 550
- Population Apoptotic (%) [7]: 25%
- Population Mitochondria Different-Phenotype (%) [7]: 38%
- Population Mitotic Cells (%) [7]: 75%
- Population Tubulin-Different-Phenotype (%) [7]: 25%
- Total Cell Count [7]: 479
- Population Apoptotic (%) [8]: 36%
- Population Mitochondria Different-Phenotype (%) [8]: 53%
- Population Mitotic Cells (%) [8]: 64%
- Population Tubulin-Different-Phenotype (%) [8]: 22%
- Total Cell Count [8]: 490
- Population Apoptotic (%) [9]: 29%
- Population Mitochondria Different-Phenotype (%) [9]: 12%
- Population Tubulin-Different-Phenotype (%) [9]: 12%
- Total Cell Count [9]: 1154
- Population Apoptotic (%) [10]: 20%
- Population Mitochondria Different-Phenotype (%) [10]: 17%
- Population Mitotic Cells (%) [10]: 79%
- Total Cell Count [10]: 838
- Population Apoptotic (%) [11]: 28%
- Population Mitochondria Different-Phenotype (%) [11]: 24%
- Population Mitotic Cells (%) [11]: 71%
- Population Tubulin-Different-Phenotype (%) [11]: 12%
- Total Cell Count [11]: 704
- Population Apoptotic (%) [12]: 36%
- Population Mitochondria Different-Phenotype (%) [12]: 28%
- Population Mitotic Cells (%) [12]: 63%
- Population Tubulin-Different-Phenotype (%) [12]: 14%
- Total Cell Count [12]: 674

Structure (SMILES): O=C1COc2nccc(-c3ccccc3F)c2CN1Cc1cc(C(F)(F)F)cc(C(F)(F)F)c1
- Population Apoptotic (%) [1]: 31%
- Population Fragmented Nuclei (%) [1]: 8%
- Population Healthy Nuclei (%) [1]: 80%
- Population Hoechst High Intensity Objects (%) [1]: 5%
- Population Membrane Permeable-Phenotype (%) [1]: 0%
- Population Mitochondria Different-Phenotype (%) [1]: 41%
- Population Mitotic Cells (%) [1]: 68%
- Population Normal (%) [1]: 94%
- Population Pyknosed Nuclei (%) [1]: 10%
- Population Tubulin-Different-Phenotype (%) [1]: 27%
- Total Cell Count [1]: 397
- Population Apoptotic (%) [2]: 51%
- Population Fragmented Nuclei (%) [2]: 4%
- Population Healthy Nuclei (%) [2]: 83%
- Population Hoechst High Intensity Objects (%) [2]: 10%
- Population Mitochondria Different-Phenotype (%) [2]: 67%
- Population Mitotic Cells (%) [2]: 48%
- Population Normal (%) [2]: 89%
- Population Pyknosed Nuclei (%) [2]: 11%
- Population Tubulin-Different-Phenotype (%) [2]: 20%
- Total Cell Count [2]: 333
- Population Apoptotic (%) [3]: 38%
- Population Fragmented Nuclei (%) [3]: 10%
- Population Healthy Nuclei (%) [3]: 76%
- Population Hoechst High Intensity Objects (%) [3]: 9%
- Population Membrane Permeable-Phenotype (%) [3]: 0%
- Population Mitochondria Different-Phenotype (%) [3]: 67%
- Population Mitotic Cells (%) [3]: 61%
- Population Normal (%) [3]: 90%
- Population Pyknosed Nuclei (%) [3]: 13%
- Population Tubulin-Different-Phenotype (%) [3]: 68%
- Total Cell Count [3]: 475
- Population Apoptotic (%) [4]: 57%
- Population Fragmented Nuclei (%) [4]: 8%
- Population Healthy Nuclei (%) [4]: 79%
- Population Hoechst High Intensity Objects (%) [4]: 5%
- Population Mitochondria Different-Phenotype (%) [4]: 76%
- Population Mitotic Cells (%) [4]: 42%
- Population Normal (%) [4]: 94%
- Population Pyknosed Nuclei (%) [4]: 12%
- Population Tubulin-Different-Phenotype (%) [4]: 39%
- Total Cell Count [4]: 382
- Population Apoptotic (%) [5]: 21%
- Population Fragmented Nuclei (%) [5]: 8%
- Population Healthy Nuclei (%) [5]: 84%
- Population Hoechst High Intensity Objects (%) [5]: 3%
- Population Membrane Permeable-Phenotype (%) [5]: 0%
- Population Mitochondria Different-Phenotype (%) [5]: 32%
- Population Mitotic Cells (%) [5]: 78%
- Population Normal (%) [5]: 96%
- Population Pyknosed Nuclei (%) [5]: 7%
- Population Tubulin-Different-Phenotype (%) [5]: 23%
- Total Cell Count [5]: 517
- Population Apoptotic (%) [6]: 59%
- Population Fragmented Nuclei (%) [6]: 5%
- Population Healthy Nuclei (%) [6]: 87%
- Population Hoechst High Intensity Objects (%) [6]: 8%
- Population Mitochondria Different-Phenotype (%) [6]: 39%
- Population Mitotic Cells (%) [6]: 40%
- Population Normal (%) [6]: 91%
- Population Pyknosed Nuclei (%) [6]: 6%
- Population Tubulin-Different-Phenotype (%) [6]: 12%
- Total Cell Count [6]: 428
- Population Apoptotic (%) [7]: 52%
- Population Fragmented Nuclei (%) [7]: 10%
- Population Healthy Nuclei (%) [7]: 76%
- Population Hoechst High Intensity Objects (%) [7]: 5%
- Population Membrane Permeable-Phenotype (%) [7]: 0%
- Population Mitochondria Different-Phenotype (%) [7]: 71%
- Population Mitotic Cells (%) [7]: 47%
- Population Normal (%) [7]: 94%
- Population Pyknosed Nuclei (%) [7]: 13%
- Population Tubulin-Different-Phenotype (%) [7]: 68%
- Total Cell Count [7]: 520
- Population Apoptotic (%) [8]: 36%
- Population Fragmented Nuclei (%) [8]: 7%
- Population Healthy Nuclei (%) [8]: 79%
- Population Mitochondria Different-Phenotype (%) [8]: 72%
- Population Mitotic Cells (%) [8]: 63%
- Population Pyknosed Nuclei (%) [8]: 12%
- Population Tubulin-Different-Phenotype (%) [8]: 44%
- Total Cell Count [8]: 492
- Population Apoptotic (%) [9]: 27%
- Population Fragmented Nuclei (%) [9]: 13%
- Population Healthy Nuclei (%) [9]: 80%
- Population Hoechst High Intensity Objects (%) [9]: 2%
- Population Membrane Permeable-Phenotype (%) [9]: 0%
- Population Mitochondria Different-Phenotype (%) [9]: 29%
- Population Mitotic Cells (%) [9]: 72%
- Population Normal (%) [9]: 97%
- Population Pyknosed Nuclei (%) [9]: 6%
- Population Tubulin-Different-Phenotype (%) [9]: 14%
- Total Cell Count [9]: 743
- Population Apoptotic (%) [10]: 38%
- Population Fragmented Nuclei (%) [10]: 9%
- Population Healthy Nuclei (%) [10]: 81%
- Population Hoechst High Intensity Objects (%) [10]: 4%
- Population Mitochondria Different-Phenotype (%) [10]: 23%
- Population Mitotic Cells (%) [10]: 61%
- Population Normal (%) [10]: 95%
- Population Pyknosed Nuclei (%) [10]: 8%
- Population Tubulin-Different-Phenotype (%) [10]: 12%
- Total Cell Count [10]: 574
- Population Apoptotic (%) [11]: 44%
- Population Fragmented Nuclei (%) [11]: 13%
- Population Healthy Nuclei (%) [11]: 75%
- Population Hoechst High Intensity Objects (%) [11]: 3%
- Population Membrane Permeable-Phenotype (%) [11]: 0%
- Population Mitochondria Different-Phenotype (%) [11]: 63%
- Population Mitotic Cells (%) [11]: 55%
- Population Normal (%) [11]: 96%
- Population Pyknosed Nuclei (%) [11]: 11%
- Population Tubulin-Different-Phenotype (%) [11]: 46%
- Total Cell Count [11]: 713
- Population Apoptotic (%) [12]: 56%
- Population Fragmented Nuclei (%) [12]: 11%
- Population Healthy Nuclei (%) [12]: 80%
- Population Hoechst High Intensity Objects (%) [12]: 2%
- Population Mitochondria Different-Phenotype (%) [12]: 51%
- Population Mitotic Cells (%) [12]: 43%
- Population Normal (%) [12]: 97%
- Population Pyknosed Nuclei (%) [12]: 7%
- Population Tubulin-Different-Phenotype (%) [12]: 25%
- Total Cell Count [12]: 669

Reference: ChEMBL document CHEMBL5058577, “EUbOPEN Chemogenomics Library 2 (Multiplex)” (2022)
